From ChEMBL document CHEMBL4321824, “Structure-Activity Relationships of cyclo(l-Tyrosyl-l-tyrosine) Derivatives Binding to Mycobacterium tuberculosis CYP121: Iodinated Analogues Promote Shift to High-Spin Adduct” (J Med Chem, 2019)

Tests used:
Cytochrome P450 [1] = target: T1, Cytochrome P450 (Mycobacterium tuberculosis, UniProt A0A0T9WNE5); assay: Binding affinity to Mycobacterium tuberculosis CYP121 expressed in Escherichia coli HMS174 (DE3) by UV-visible scanning spectrophotometric analysis
T1 sequence (A0A0T9WNE5 whole entry): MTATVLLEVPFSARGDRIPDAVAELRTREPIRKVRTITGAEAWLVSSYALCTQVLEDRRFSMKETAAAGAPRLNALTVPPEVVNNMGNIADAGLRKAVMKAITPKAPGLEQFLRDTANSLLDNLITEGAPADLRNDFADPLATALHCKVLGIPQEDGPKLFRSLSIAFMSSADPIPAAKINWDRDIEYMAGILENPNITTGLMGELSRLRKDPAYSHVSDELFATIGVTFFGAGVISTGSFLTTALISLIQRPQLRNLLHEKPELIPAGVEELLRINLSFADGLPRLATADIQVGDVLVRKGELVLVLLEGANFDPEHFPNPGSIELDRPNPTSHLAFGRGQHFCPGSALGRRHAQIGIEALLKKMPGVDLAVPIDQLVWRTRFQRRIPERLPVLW
How it was run: (§1)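 Spectrophotometric titration of 3–4 µM CYP121 (untagged or N-terminal His6-tagged) at 25 °C in 100 mM potassium phosphate, 200 mM KCl, pH 7.8. Ligand in DMSO added stepwise from 0 µM until no further spectral change; spectra recorded 250–800 nm. Difference spectra taken against ligand-free enzyme, and peak-minus-trough ΔAmax plotted against [ligand]. KD obtained by hyperbolic fit, or Hill fit for sigmoidal data.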

Cytochrome P450 [2] = target: T1, Cytochrome P450; assay: Stability in Mycobacterium tuberculosis assessed as CYP121-catalyzed turnover; type: ADME
Cytochrome P450 [3] = target: T1, Cytochrome P450; assay: Binding affinity to Mycobacterium tuberculosis Mycobacterium tuberculosis CYP121 expressed in Escherichia coli HMS174 (DE3) assessed as compound-adduct formation by measuring high spin complex by UV-visible scanning spectrophotometric analysis relative to control; set-up: concentration or dose not given beside the values
How it was run: (§2)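 Fraction of high-spin heme taken from UV-Vis titration spectra of CYP121 (untagged or His6-tagged; 3–4 µM, 25 °C, 100 mM potassium phosphate, 200 mM KCl, pH 7.8). %HS calculated from absorbances at 415 and 393 nm using LS and HS extinction coefficients.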

Cytochrome P450 [4] = target: T1, Cytochrome P450; assay: Binding affinity to Mycobacterium tuberculosis CYP121 expressed in Escherichia coli HMS174 (DE3) assessed as compound-adduct formation by measuring high spin complex at 0.5 to 2 mM incubated for 20 mins by EPR Spectroscopic method (reference value: 0%)
How it was run: (§3)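 EPR samples contained 155 µM CYP121 (untagged or His6-tagged) in 100 mM HEPES, 100 mM KCl, pH 7.5, with ligand or DMSO at a final 0.5–2 mM depending on solubility. Samples were incubated 20 min at room temperature and briefly centrifuged before spectra were recorded; the high-spin heme signal was assessed.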

[5] = system: Mycobacterium tuberculosis; assay: Antimycobacterial activity against Mycobacterium tuberculosis H37Rv assessed as reduction in bacterial growth after 7 days by resazurin based fluorescence assay; type: functional; conditions: 168 h
How it was run: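 Mtb H37Rv grown in 7H9 with ADC to OD 0.6–0.8, then diluted to OD600 0.001 and added to 1:2 serial compound dilutions (usually from 100 µM; 0.1% DMSO). Incubated 7 days at 37 °C, then 0.05% w/v resazurin for 24 h at 37 °C. Fluorescence read at 590 nm, background subtracted, and survival expressed relative to untreated wells. Rifampicin served as positive control.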

Cytochrome P450 [6] = target: T1, Cytochrome P450; assay: Binding affinity to Mycobacterium tuberculosis His6-tagged CYP121 by UV-visible scanning spectrophotometric analysis; how it was run: as §1
Cytochrome P450 [7] = target: T1, Cytochrome P450; assay: Binding affinity to Mycobacterium tuberculosis His6-tagged CYP121 assessed as compound-adduct formation by measuring high spin complex by UV-visible scanning spectrophotometric analysis relative to control; set-up: concentration or dose not given beside the values; how it was run: as §2
Cytochrome P450 [8] = target: T1, Cytochrome P450; assay: Binding affinity to Mycobacterium tuberculosis His6-tagged CYP121 assessed as compound-adduct formation by measuring high spin complex at 0.5 to 2 mM incubated for 20 mins by EPR Spectroscopic method (reference value: 0%); how it was run: as §3
Cytochrome P450 [9] = target: T1, Cytochrome P450; assay: Binding affinity to Mycobacterium tuberculosis CYP121 expressed in Escherichia coli HMS174 (DE3) at 120 uM by UV-visible scanning spectrophotometric analysis
Cytochrome P450 [10] = target: T1, Cytochrome P450; assay: Potency index, ratio of cyclo(L-Tyrosine-L-tyrosine) Kd for binding affinity to Mycobacterium tuberculosis CYP121 expressed in Escherichia coli HMS174 (DE3) to test compound Kd for binding affinity to Mycobacterium tuberculosis His6-tagged CYP121 by UV-visible scanning spectrophotometric analysis
Cytochrome P450 [11] = target: T1, Cytochrome P450; assay: Potency index, ratio of cyclo(L-Tyrosine-L-tyrosine) Kd to test compound Kd for binding affinity to Mycobacterium tuberculosis CYP121 expressed in Escherichia coli HMS174 (DE3) by UV-visible scanning spectrophotometric analysis

Row | SMILES | Kd (Cytochrome P450 [1]) [µM] | Stability (Cytochrome P450 [2]) | Activity (Cytochrome P450 [3]) [%] | Activity (Cytochrome P450 [4]) [%] | MIC [5] [µM] | Kd (Cytochrome P450 [6]) [µM] | Activity (Cytochrome P450 [7]) [%] | Activity (Cytochrome P450 [8]) [%] | Activity (Cytochrome P450 [9]) | Ratio (Cytochrome P450 [10]) | Ratio (Cytochrome P450 [11])
1 | O=C1N[C@@H](Cc2ccccc2)C(=O)N[C@H]1Cc1ccccc1 | 2.4 | Stable | 3 | 0 | > 100 |  |  |  |  |  | 
2 | O=C1N[C@@H](Cc2ccc(O)cc2)C(=O)N[C@H]1Cc1ccc(O)cc1 |  |  | 52 | 2.7 |  |  |  |  |  |  | 
3 | O=C1N[C@@H](Cc2ccc(O)cc2)C(=O)N[C@H]1Cc1ccccc1 | 80.8 | Stable | 5 | 1.4 | > 100 |  |  |  |  |  | 
4 | Cc1cc(O)cc(C)c1C[C@@H]1NC(=O)[C@H](Cc2ccc(O)cc2)NC1=O |  | Stable |  |  | > 100 | > 100 | 1 | 1.9 | Not Active |  | 
5 | O=C1N[C@@H](Cc2ccc(I)cc2)C(=O)N[C@H]1Cc1ccc(I)cc1 | 0.72 | Stable | 3 | 7.5 | > 100 |  |  |  |  | <= 100 | 
6 | COc1ccc(C[C@@H]2NC(=O)[C@H](Cc3ccc(O)cc3)NC2=O)cc1 | 10.4 | Stable | 61 | 64 | > 100 |  |  |  |  |  | 3
7 | Cc1cc(C[C@@H]2NC(=O)[C@H](Cc3ccc(O)cc3)NC2=O)cc(C)c1O |  | Stable |  |  | > 100 | 15.1 | 75 | 62 |  |  | 
8 | Cc1cc(O)ccc1C[C@@H]1NC(=O)[C@H](Cc2ccc(O)cc2)NC1=O |  | Stable |  |  | > 100 | 39.8 | 20 | 0.6 |  |  | 
9 | O=C1N[C@@H](Cc2ccc(O)c(I)c2)C(=O)N[C@H]1Cc1ccc(O)c(I)c1 | 0.45 | Stable | 100 | 100 | > 100 |  |  |  |  | <= 100 | 
10 | O=C1N[C@@H](Cc2ccc(O)c(I)c2)C(=O)N[C@H]1Cc1ccc(O)cc1 |  | Stable |  |  | > 100 | 0.28 | 98 | 86 |  | <= 100 | 
11 | O=C1N[C@@H](Cc2ccc(O)c(F)c2)C(=O)N[C@H]1Cc1ccc(O)cc1 |  | Stable |  |  | > 100 | 12.8 | 36 | 1.2 |  |  | 
12 | Cc1cc(C[C@@H]2NC(=O)[C@H](Cc3ccc(O)cc3)NC2=O)ccc1O |  | Stable |  |  | > 100 | 1.1 | 91 | 11 |  |  | 
13 | O=C1N[C@@H](Cc2ccc(F)cc2)C(=O)N[C@H]1Cc1ccc(F)cc1 | 6.3 | Stable | 1 | 1.5 | > 100 |  |  |  |  |  | 
14 | O=C1N[C@@H](Cc2ccc(O)c(Cl)c2)C(=O)N[C@H]1Cc1ccc(O)cc1 |  | Stable |  |  | > 100 | 1.5 | 68 | 21 |  |  | 
15 | COc1ccc(C[C@@H]2NC(=O)[C@H](Cc3ccc(OC)cc3)NC2=O)cc1 | 29.4 | Stable | 35 | 56 | > 100 |  |  |  |  |  | 
16 | O=C1N[C@@H](Cc2ccc(O)c(Br)c2)C(=O)N[C@H]1Cc1ccc(O)cc1 |  | Stable |  |  | > 100 | 0.46 | 85 | 68 |  |  | 
17 | O=C1N[C@H]2Cc3ccc(O)c(c3)-c3cc(ccc3O)C[C@@H]1NC2=O |  | Unstable |  |  |  |  |  |  |  |  | 
18 | O=C1N[C@@H](Cc2cc(I)c(O)c(I)c2)C(=O)N[C@H]1Cc1ccc(O)cc1 |  | Stable |  |  | > 100 | 9.1 | 74 | 38 |  |  | 
